“Also recorded” adds a separate entry of the source. Like-named read-outs stand apart in the source and are kept apart here. Each block holds one molecule with its values, some of them ahead of it.
Assays:
[1] = test system: hER; settings: read-out: EC50, hER agonist; cited from earlier work
[2] = test system: aERα; assay: CV1 transactivation assay with exogenous aERα; format: cell-based, American alligator (Alligator mississippiensis)
[3] = biological target: aERα; settings: read-out: Dissociation constant (Kd) of aERα for E2; recombinant aERα; cited from earlier work
[4] = test system: endogenous hERα and hERβ; assay: T47D-KBluc transactivation assay; format: cell-based, human
Summary of the method: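 Stably transfected T47D reporter line (endogenous ERα/ERβ, 3×-ERE-TATA-Luc) was plated at 10,000 cells/well and dosed after overnight culture for 24 h. […] After PBS rinse and lysis, luciferase RLU was read with D-luciferin and converted to log fold induction. One-way ANOVA was applied. There were two independent experiments, four wells per treatment.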

[5] = biological target: alligator estrogen receptor alpha (aERα) (Alligator mississippiensis, UniProt Q765N7); assay: Cell-free competitive binding assay with baculovirus-expressed recombinant aERα; design: species or system American alligator (Alligator mississippiensis); settings: for RBA, Alligator: IC50 of 17β-estradiol / IC50 of compound × 100; for Binding classification for aERα: non-binder <50% E2 displaced, equivocal binder 50% or greater but <80%; for Binder class, Alligator: aERα, displacement of [3H]E2 at highest soluble concentration; for E2 displaced from aERα: maximum displacement of radiolabeled E2
[6] = test system: alligator embryos; settings: cited from earlier work
[7] = test system: human MCF-7 cells; settings: proliferation of human MCF-7 cells; cited from earlier work
[8] = test system: alligator estrogen receptor (aER) derived from adult female alligator oviductal tissue; settings: cited from earlier work
[9] = biological target: T1, human estrogen receptor alpha (hERα) (Homo sapiens, UniProt P03372); assay: Cell-free competitive binding assay with baculovirus-expressed recombinant hERα; settings: for Binding classification for hERα: non-binder <50% E2 displaced, equivocal binder 50% or greater but <80%; for RBA, Human: IC50 of 17β-estradiol / IC50 of compound × 100; for Binder class, Human: hERα, displacement of [3H]E2 at highest soluble concentration; for E2 displaced from hERα: maximum displacement of radiolabeled E2
T1 sequence (P03372 1-595): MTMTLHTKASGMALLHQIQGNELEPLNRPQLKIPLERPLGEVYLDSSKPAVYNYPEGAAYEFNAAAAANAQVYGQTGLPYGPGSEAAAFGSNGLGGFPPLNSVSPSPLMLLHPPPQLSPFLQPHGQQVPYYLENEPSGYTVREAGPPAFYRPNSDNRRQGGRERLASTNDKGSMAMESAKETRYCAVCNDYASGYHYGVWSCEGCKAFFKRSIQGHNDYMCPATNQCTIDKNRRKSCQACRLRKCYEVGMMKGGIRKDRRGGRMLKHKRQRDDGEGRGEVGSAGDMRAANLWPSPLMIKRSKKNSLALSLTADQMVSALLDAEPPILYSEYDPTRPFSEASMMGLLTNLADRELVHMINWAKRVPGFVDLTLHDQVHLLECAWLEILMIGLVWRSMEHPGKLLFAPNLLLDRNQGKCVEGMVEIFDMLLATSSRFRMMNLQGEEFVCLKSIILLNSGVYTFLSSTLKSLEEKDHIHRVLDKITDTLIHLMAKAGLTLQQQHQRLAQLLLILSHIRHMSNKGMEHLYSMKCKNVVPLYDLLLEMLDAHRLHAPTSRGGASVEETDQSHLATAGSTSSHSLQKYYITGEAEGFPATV

[10] = test system: human estrogen receptor (hER); settings: cited from earlier work
[11] = test system: CV1 cells; assay: Cell distress observed in the CV1 transactivation assay; format: cell-based, monkey; settings: 30 μM
[12] = test system: T47D-KBluc cells; assay: Cytotoxicity observed in the T47D-KBluc assay; format: cell-based, human; settings: 30 μM
[13] = biological target: hERα (Homo sapiens, UniProt P03372); assay: CV1 transactivation assay with exogenous hERα; format: cell-based

SMILES: OC(c1ccc(Cl)cc1)(c1ccccc1Cl)C(Cl)(Cl)Cl (racemic) [racemic (±) o,p′-dicofol, o,p′-dicofol]
- EC50 [1]: 4200 nM

SMILES: OC(c1ccc(Cl)cc1)(c1ccccc1Cl)C(Cl)(Cl)Cl (single isomer, unassigned; (-)) [(−) o,p′-dicofol, o,p′-dicofol]
- EC50 [1]: 510 nM

- RBA, Alligator [5]: 100
SMILES: C[C@]12CC[C@@H]3c4ccc(O)cc4CC[C@H]3[C@@H]1CC[C@@H]2O [17β-Estradiol, reference compound]
- Transcription of estrogen responsive gene with aERα ([2]; CV1 cells): induced transcription
- Kd [3]: 0.44 ± 0.039 nM
- Transcriptional activation of estrogen-dependent reporter ([4]; T47D-KBluc cells): dose dependent transactivation

SMILES: CCNc1nc(Cl)nc(NC(C)C)n1 [Atrazine]
- Sex reversal ([6]; 33°C, stage 21, single topical egg exposure to 0.14, 1.40, or 14.0 ppm): no sex reversal at any concentration
- Gonadal aromatase activity ([6]; in ovo exposure): did alter gonadal aromatase activity
- Plasma E2 concentrations ([6]; in ovo exposure): not plasma E2 concentrations
- Activity in the E-screen assay [7]: inactive
- Binding to oviduct-derived aER [8]: able to bind
- Binding to hERα ([9]; at concentrations up to 100 μM): not able to bind
- Binding classification for hERα [9]: not able to bind; also recorded: non-binders
- Binding to hER [10]: do not bind
- Binding to aERα ([5]; at concentrations up to 100 μM): not able to bind
- Binding classification for aERα [5]: not able to bind; also recorded: non-binders

- RBA, Human [9]: 0.05
- IC50 [5]: 1070 nM
- RBA, Alligator [5]: 0.07
SMILES: CC(C)(c1ccc(O)cc1)c1ccc(O)cc1 [Bisphenol A, reference compound]

SMILES: CCNc1nc(Cl)nc(NC(C)(C)C#N)n1 [Cyanazine, cyanazine]
- Activity in the E-screen assay [7]: inactive
- Binder class, Alligator [5]: NB (Non-binder: displaced less than 50% 17b-estradiol at the highest soluble concentration.)

SMILES: C[C@]12CC[C@@H]3c4ccc(O)cc4C[C@@H](CCCCCCCCC[S+]([O-])CCCC(F)(F)C(F)(F)F)[C@H]3[C@@H]1CC[C@@H]2O (stereo partly drawn) [ICI, ICI 182,780, reference compound]
- Effect of ICI on E2-elicited transcriptional activation ([2]; 1 μM ICI + 10 nM E2, data not shown): ablated
- Effect of ICI on E2-elicited transactivation ([4]; 1 μM ICI + 30 pM E2, data not shown): reversed

SMILES: CCc1cccc(CC)c1N(COC)C(=O)CCl [alachlor]
- Activity in the E-screen assay [7]: inactive
- Binding to oviduct-derived aER [8]: able to bind
- Binding to hER [10]: do not bind

SMILES: ClC1=C(Cl)C2(Cl)C3C(Cl)C(Cl)CC3C1(Cl)C2(Cl)Cl (stereo not drawn) [chlordane]
- Activity in the E-screen assay [7]: inactive
- Binding to oviduct-derived aER [8]: able to bind

SMILES: ClC1=C(Cl)[C@]2(Cl)[C@H]3[C@H]([C@H](Cl)C(Cl)[C@@H]3Cl)[C@@]1(Cl)C2(Cl)Cl (stereo partly drawn) [cis-Nonachlor]
- RBA, Human [9]: 0.003
- Binder class, Human [9]: EB (Equivocal binder: displaced greater than 50%, but less than 80% at the highest soluble concentration.)
- RBA, Alligator [5]: 0.006
- Binder class, Alligator [5]: EB (Equivocal binder: displaced greater than 50%, but less than 80% at the highest soluble concentration.)

SMILES: ClC1=C(Cl)C2(Cl)C3C(Cl)C=CC3C1(Cl)C2(Cl)Cl (stereo not drawn) [heptachlor]
- Activity in the E-screen assay [7]: inactive
- Binding to oviduct-derived aER [8]: able to bind

SMILES: Cl[C@H]1[C@H](Cl)[C@@H](Cl)[C@@H](Cl)[C@H](Cl)[C@H]1Cl [lindane]
- Activity in the E-screen assay [7]: inactive

SMILES: ClC(Cl)=C(c1ccc(Cl)cc1)c1ccccc1Cl [o,p′-DDE, 1-Chloro-2-[2,2-dichloro-1-(4-chlorophenyl)ethenyl]benzene]
- IC50 [9]: 219000 nM
- RBA, Human [9]: 0.003
- Binder class, Human [9]: EB (Equivocal binder: displaced greater than 50%, but less than 80% at the highest soluble concentration.)
- Binding classification for hERα [9]: equivocal binders
- IC50 [5]: 85100 nM
- Binder class, Alligator [5]: EB (Equivocal binder: displaced greater than 50%, but less than 80% at the highest soluble concentration.)
- Binding classification for aERα [5]: equivocal binders

SMILES: Clc1ccc(C(c2ccccc2Cl)C(Cl)(Cl)Cl)cc1 (stereo not drawn) [o,p′-DDT, 1-Chloro-2-[2,2,2-trichloro-1-(4-chlorophenyl)ethyl]benzene]
- IC50 [5]: 977 nM
- RBA, Alligator [5]: 0.08

SMILES: Clc1ccc(C(c2ccc(Cl)cc2)C(Cl)Cl)cc1 [p,p′-DDD, 1-Chloro-4-[2,2-dichloro-1-(4-chlorophenyl)ethyl]benzene]
- Binder class, Human [9]: NB (Non-binder: displaced less than 50% 17b-estradiol at the highest soluble concentration.)
- Binding classification for hERα [9]: non-binders
- Binder class, Alligator [5]: NB (Non-binder: displaced less than 50% 17b-estradiol at the highest soluble concentration.)
- Binding classification for aERα [5]: non-binders

SMILES: ClC(Cl)=C(c1ccc(Cl)cc1)c1ccc(Cl)cc1 [p,p′-DDE, 1-Chloro-4-[2,2-dichloro-1-(4-chlorophenyl)ethenyl]benzene]
- Sex ratio ([6]; 100 ppb in ovo, 32°C (mixed sex ratio)): slight female sex bias
- Male to female sex reversal ([6]; 100 ppb in ovo, 33.5°C): no male to female sex reversal
- Binder class, Human [9]: NB (Non-binder: displaced less than 50% 17b-estradiol at the highest soluble concentration.)
- E2 displaced from hERα [9]: ~0%
- Binding classification for hERα [9]: non-binders
- Binder class, Alligator [5]: NB (Non-binder: displaced less than 50% 17b-estradiol at the highest soluble concentration.)
- E2 displaced from aERα [5]: ~28%
- Binding classification for aERα [5]: non-binders

SMILES: OC(c1ccc(Cl)cc1)(c1ccc(Cl)cc1)C(Cl)(Cl)Cl [p,p′-Dicofol, p,p′-dicofol]
- Cell distress (increase in detached cells) [11]: cell distress
- EC50 [1]: 1600 nM
- Concentration eliciting maximal transactivation ([2]; CV1 assay, aERα): 10 µM
- Transcription of estrogen responsive gene with aERα ([2]; CV1 cells): induced transcription
- EC50 ([2]; read-out: EC50, transcriptional activation through aERα, CV1 cells, 3x-ERE-TATA-Luc): 2800 nM
- Cytotoxicity (cell detachment, cytopathology) [12]: toxic to the cells
- Concentration eliciting maximal transactivation ([13]; CV1 assay, hERα): 10 µM
- Transcription of estrogen responsive gene with hERα ([13]; CV1 cells): induced transcription
- RBA, Human [9]: 0.001
- Binder class, Human [9]: EB (Equivocal binder: displaced greater than 50%, but less than 80% at the highest soluble concentration.)
- E2 displaced from hERα [9]: 58%
- Binding classification for hERα [9]: equivocal binder
- Concentration eliciting maximal transactivation ([4]; T47D-KBluc assay): 10 µM
- Transcriptional activation of estrogen-dependent reporter ([4]; T47D-KBluc cells): dose-dependent increase
- EC50 ([4]; read-out: EC50, transcriptional activation through hER, T47D-KBluc cells): 1500 nM
- RBA, Alligator [5]: 0.02
- E2 displaced from aERα [5]: 83%
- IC50 ([5]; read-out: IC50 for aERα): 4000 nM

SMILES: ClC1=C(Cl)[C@]2(Cl)[C@H]3[C@H]([C@H](Cl)C(Cl)[C@@H]3Cl)[C@@]1(Cl)C2(Cl)Cl (stereo partly drawn) [trans-Nonachlor]
- Binder class, Human [9]: NB (Non-binder: displaced less than 50% 17b-estradiol at the highest soluble concentration.)
- E2 displaced from hERα [9]: 48%
- Binding classification for hERα [9]: non-binder
- RBA, Alligator [5]: 0.005
- Binder class, Alligator [5]: EB (Equivocal binder: displaced greater than 50%, but less than 80% at the highest soluble concentration.)
- E2 displaced from aERα [5]: 68%
- Binding classification for aERα [5]: equivocal binder

From PMC2944037 (Environmental toxicology and chemistry / SETAC, 2010)
